Columns and labels:
[1] = biological target: T1, Deoxyuridine 5'-triphosphate nucleotidohydrolase, mitochondrial (Homo sapiens, UniProt P33316); assay: Inhibitory constant against human deoxyuridine 5'-triphosphate nucleotidohydrolase expressed in Escherichia coli BL21 (DE3) cells
T1 sequence (P33316 whole entry): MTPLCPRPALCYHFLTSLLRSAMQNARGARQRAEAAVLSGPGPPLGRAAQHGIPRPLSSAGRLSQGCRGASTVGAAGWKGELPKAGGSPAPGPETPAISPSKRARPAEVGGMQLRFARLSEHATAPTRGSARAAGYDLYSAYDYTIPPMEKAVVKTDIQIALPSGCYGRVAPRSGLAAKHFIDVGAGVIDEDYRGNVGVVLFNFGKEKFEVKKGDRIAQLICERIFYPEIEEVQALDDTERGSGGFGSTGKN
How it was run: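 Human dUTPase expressed in E. coli BL21(DE3) and purified like the Plasmodium enzyme (phosphocellulose, then gel filtration). dUTP hydrolysis followed continuously by stopped-flow as pH-indicator absorbance (cresol red/bicine, 50:2000 µM, 573 nm). Apparent KM from integrated Michaelis-Menten fits at each inhibitor concentration; Ki from linear KMapp versus [I].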

L6 = assay: In vitro cytotoxicity aganist rat skeletal myoblasts (L-6 cells) after 72 hours; type: functional, cell-based; conditions: L6, 72 h
How it was run: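 L-6 rat skeletal myoblasts seeded at 4 × 10^4 cells/mL in RPMI 1640 with 10% FBS and 2 mM L-glutamine. After 24 h, medium replaced with a serial drug dilution, then 72 h at 37 °C, 5% CO2. Alamar Blue added for a further 2-4 h. Fluorescence read at ex 536/em 588 nm. Run twice independently, in duplicate.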

[2] = system: Trypanosoma brucei rhodesiense; assay: Inhibitory constant against Trypanosoma brucei rhodesiense upon incubation with the compound at 37 degrees C under a 5% CO2 atmosphere for 72 hours; type: functional, organism-based
Leishmania donovani = assay: In vitro growth inhibitory activity against Leishmania donovani amastigotes at 37 degrees C under a 5% CO2 atmosphere for 96 hours; type: functional, organism-based
How it was run: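 Mouse peritoneal macrophages in RPMI 1640 with 10% heat-inactivated FBS, infected after 24 h with L. donovani amastigotes at 3:1 (amastigote:macrophage). Free amastigotes washed out at 4 h. Next day, drug-containing medium added for 96 h at 37 °C, 5% CO2. Slides methanol-fixed and Giemsa-stained. Percentage of infected macrophages scored microscopically versus control; IC50 by linear regression. Twice independently, in duplicate.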

Trypanosoma cruzi = assay: In vitro growth inhibitory activity against Trypanosoma cruzi in rat L-6 cells upon incubation at 37 degrees C in 5% CO2 atmosphere for 4 days; type: functional, organism-based; conditions: L6, 96 h
How it was run: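 L-6 cells seeded at 2000 cells/well in RPMI 1640 with 10% FBS and 2 mM L-glutamine. After 24 h, 5000 T. cruzi Tulahuen C2C4 LacZ trypomastigotes added with serial drug dilutions, then 4 days at 37 °C, 5% CO2. CPRG/Nonidet substrate added and colour read at 540 nm after 2-4 h. IC50 from sigmoidal curve. Twice independently, in duplicate.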

[3] = biological target: T2, dUTP pyrophosphatase (Plasmodium falciparum 3D7) (UniProt Q8II92); assay: Selectivity index for Plasmodium falciparum deoxyuridine 5'-triphosphate nucleotidohydrolase defined as (Ki Human)/(Ki Plasmodium falciparum)
T2 sequence (whole entry): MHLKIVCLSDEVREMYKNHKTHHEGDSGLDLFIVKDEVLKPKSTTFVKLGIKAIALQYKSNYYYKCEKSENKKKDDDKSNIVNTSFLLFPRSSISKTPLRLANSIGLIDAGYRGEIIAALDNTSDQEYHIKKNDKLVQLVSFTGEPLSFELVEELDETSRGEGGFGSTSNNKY
How it was run: (§1)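 Ratio of human dUTPase Ki to P. falciparum dUTPase Ki. Both Ki values came from stopped-flow pH-indicator assays following dUTP hydrolysis, with Ki derived from the dependence of apparent KM on inhibitor concentration.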

dUTP pyrophosphatase [4] = biological target: T3, dUTP pyrophosphatase (Leishmania major, UniProt O15826); assay: Inhibitory constant against Leishmania major deoxyuridine 5'-triphosphate nucleotidohydrolase
T3 sequence (O15826 whole entry): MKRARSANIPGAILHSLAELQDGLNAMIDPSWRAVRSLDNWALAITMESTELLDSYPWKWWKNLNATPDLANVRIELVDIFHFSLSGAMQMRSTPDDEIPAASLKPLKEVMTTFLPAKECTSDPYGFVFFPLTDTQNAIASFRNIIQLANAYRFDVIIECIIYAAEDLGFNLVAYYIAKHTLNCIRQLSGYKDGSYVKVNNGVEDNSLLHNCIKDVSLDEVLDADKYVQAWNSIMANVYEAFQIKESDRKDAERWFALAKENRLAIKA

Plasmodium falciparum = assay: In vitro inhibitory activity against Plasmodium falciparum as [3H]hypoxanthine (50 uL) incorporation at 37C; type: functional, organism-based
dUTP pyrophosphatase [5] = biological target: T4, dUTP pyrophosphatase (Plasmodium falciparum 3D7, UniProt Q8II92); assay: Inhibitory constant against Plasmodium falciparum deoxyuridine 5'-triphosphate nucleotidohydrolase expressed in Escherichia coli BL21 (DE3) cells
T4 sequence (Q8II92 whole entry): T2 sequence (whole entry)
How it was run: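 Recombinant PfdUTPase expressed in E. coli BL21(DE3) and purified by phosphocellulose and gel filtration to ~96% purity. Continuous stopped-flow assay following proton release with cresol red/bicine (50:2000 µM, 573 nm). Mix: 30 nM enzyme, 50 µM dUTP, 5 mM MgCl2, 2.5 mM DTT, 1.25 mg/mL BSA, 100 mM KCl. KMapp from integrated Michaelis-Menten fits, plotted against [I] to give Ki.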

[6] = biological target: T2, dUTP pyrophosphatase (Plasmodium falciparum 3D7); assay: Selectivity index for Plasmodium falciparum deoxyuridine 5'-triphosphate nucleotidohydrolase defined as (Ki Human)/(Ki Plasmodium falciparum); na= not relevant; how it was run: as §1

| Ki [1] [µM] | IC50 [2] [µM] | IC50 (Trypanosoma cruzi) [µM] | SI [3] | Ki (dUTP pyrophosphatase [4]) [µM] | IC50 (Plasmodium falciparum) [µM] | Ki (dUTP pyrophosphatase [5]) [µM] | SI [6] | SMILES | IC50 (L6) [µM] | IC50 (Leishmania donovani) [µM] |
| --- | --- | --- | --- | --- | --- | --- | --- | --- | --- | --- |
| > 1000 | 147 | > 295 | > 5 | > 1000 | > 16 | 178 |  | CS(=O)(=O)NCC1OC(n2ccc(=O)[nH]c2=O)CC1O (centres undefined) | > 295 | > 98 |
| > 1000 | 149 | > 289 | > 5 | > 1000 | > 16 | 189 |  | CCCCC(=O)NCC1OC(n2ccc(=O)[nH]c2=O)CC1O (centres undefined) | > 289 | > 97 |
| > 1000 | 145 | > 293 |  | 707 | > 163 | > 1000 | Not Relevant | NS(=O)(=O)OC[C@H]1O[C@@H](n2ccc(=O)[nH]c2=O)C[C@@H]1O |  | > 98 |
| > 1000 | 13 | 273 | > 3 | > 1000 | > 19 | 294 |  | CC(=O)OC[C@H]1O[C@@H](n2ccc(=O)[nH]c2=O)C[C@@H]1O | 64 | > 111 |
| > 1000 | 147 | > 284 | > 4 | > 1000 | > 16 | 228 |  | CCCCC(=O)OC[C@H]1O[C@@H](n2ccc(=O)[nH]c2=O)C[C@@H]1O | > 289 | 96 |
| > 1000 | 194 | > 335 |  | > 1000 | > 19 | > 1000 | Not Relevant | CC(=O)NCC1OC(n2ccc(=O)[nH]c2=O)CC1O (centres undefined) | > 335 | > 112 |
| > 1000 |  |  |  | > 1000 |  | > 1000 | Not Relevant | NCC1OC(n2ccc(=O)[nH]c2=O)CC1O (centres undefined) |  |  |
| > 1000 | 123 | > 222 | > 8 | > 1000 | 98 | 123 |  | CCOP(=O)(CC(=O)OC[C@H]1O[C@@H](n2ccc(=O)[nH]c2=O)C[C@@H]1O)OCC | 168 | > 74 |
| > 1000 | 37 | > 247 | > 3 | > 1000 | > 14 | 316 |  | CCOP(=O)(OCC)OC[C@H]1O[C@@H](n2ccc(=O)[nH]c2=O)C[C@@H]1O | 198 | > 82 |

The next lines start with the compound.

| SMILES | Ki [1] [µM] | IC50 [2] [µM] | IC50 (Trypanosoma cruzi) [µM] | SI [3] | Ki (dUTP pyrophosphatase [4]) [µM] | IC50 (Plasmodium falciparum) [µM] | Ki (dUTP pyrophosphatase [5]) [µM] | SI [6] | IC50 (L6) [µM] | IC50 (Leishmania donovani) [µM] |
| --- | --- | --- | --- | --- | --- | --- | --- | --- | --- | --- |
| CCOP(=O)(OCC)OC[C@H]1O[C@@H](n2ccc(=O)[nH]c2=O)C[C@@H]1O[Si](C)(C)C(C)(C)C | > 1000 | 35 | 41 | > 3 | > 1000 | > 10 | 340 |  | 108 | 63 |
| O=c1ccn(C2CC(F)C(CO[Si](c3ccccc3)(c3ccccc3)c3ccccc3)O2)c(=O)[nH]1 (centres undefined) | > 1000 | 4.5 | 84 |  | > 1000 | 1 | 975 | Not Relevant | 86 |  |
| O=C(NCC1OC(n2ccc(=O)[nH]c2=O)CC1O)c1ccccc1 (centres undefined) | 469 | 120 | > 272 | 2.6 | > 1000 | > 15 | 178 |  | > 272 | > 91 |
| O=c1ccn(C2C=CC(CO[Si](c3ccccc3)(c3ccccc3)c3ccccc3)O2)c(=O)[nH]1 (centres undefined) | > 1000 | 1.6 | 42 | > 769 | 350 | 1 | 1.3 |  | 85 | 13 |
| O=c1ccn(C2CC(O)C(CNP(=O)(Oc3ccccc3)Oc3ccccc3)O2)c(=O)[nH]1 (centres undefined) | > 1000 | > 196 | > 65 | > 38 | > 1000 | > 11 | 26 |  | > 196 | > 65 |
| CC(C)(C)[Si](C)(C)O[C@H]1C[C@H](n2ccc(=O)[nH]c2=O)O[C@@H]1CO | 119 | 83 | > 263 | 0.2 | 114 | > 15 | 648 |  | > 263 | > 88 |
| CC(C)(C)[Si](C)(C)OC1CC(n2ccc(=O)[nH]c2=O)OC1CNP(=O)(Oc1ccccc1)Oc1ccccc1 (centres undefined) | 232 | 28 | 6 | 3.5 | > 1000 | 4 | 67 |  | 18 | < 6 |
| Cc1ccc(S(=O)(=O)OC[C@H]2O[C@@H](n3ccc(=O)[nH]c3=O)C[C@@H]2O)cc1 | > 1000 | 44 | > 236 | > 7 | > 1000 | > 13 | 142 |  | > 236 | > 79 |
| O=c1ccn([C@H]2C[C@H](O)[C@@H](COP(=O)(Oc3ccccc3)Oc3ccccc3)O2)c(=O)[nH]1 | 135 | 52 | > 196 | 0.6 | > 1000 | > 11 | 238 |  | > 196 | > 65 |
| O=c1ccn(C2CC(F)C(CNC(c3ccccc3)(c3ccccc3)c3ccccc3)O2)c(=O)[nH]1 (centres undefined) | > 1000 | 3.6 | 47 | > 83 | > 1000 | 5.3 | 12 |  | 30 | > 63 |
| CC(C)(C)[Si](C)(C)O[C@H]1C[C@H](n2ccc(=O)[nH]c2=O)O[C@@H]1COC(c1ccccc1)(c1ccccc1)c1ccccc1 | > 1000 | 25 | 247 | > 1.9 | 454 | 1 | 515 |  | > 154 | 17 |
| CCOP(=O)(CC(=O)OC[C@H]1O[C@@H](n2ccc(=O)[nH]c2=O)C[C@@H]1O[Si](C)(C)C(C)(C)C)OCC |  | 40 | 75 |  | > 1000 | 18 | 217 | Not Relevant |  | > 58 |
| NS(=O)(=O)NC(=O)OCC1C=CC(n2ccc(=O)[nH]c2=O)O1 (centres undefined) | 799 | 40 | > 270 | 9.7 | > 1000 | > 150 | 82 |  | 262 | > 90 |

Reference: ChEMBL document CHEMBL1140411, “Deoxyuridine triphosphate nucleotidohydrolase as a potential antiparasitic drug target” (J Med Chem, 2005)
